ChEMBL document CHEMBL4428088, “Synthesis and evaluation of 6-pyrazoylamido-3N-substituted azabicyclo[3,1,0]hexane derivatives as T-type calcium channel inhibitors for treatment of neuropathic pain” (Bioorg Med Chem, 2016)
pIC50: −log10 of the molar value. Calls of active or inactive are those of the source. No cut-off for these calls is given here.

Tests used:
[1] = molecular target: CYP2C19 (Homo sapiens, UniProt P33261); experiment: Inhibition of human CYP2C19 expressed in baculosomes assessed as remaining activity using fluorogenic substrate after 15 mins in presence of NADPH by fluorescence assay; type: ADME; set-up: concentration or dose not given beside the values; conditions: recombinant human CYP2C19 in baculosomes, probe fluorogenic substrate, read-out: Activity
Outline: (§1)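 Vivid CYP450 fluorescence assay for CYP2D6, 2C9, 2C19 and 3A4. Compound was preincubated with baculosome Master Pre-Mix and regeneration system for 15 min at 37 °C. The reaction was started with Vivid substrate plus NADPH and read on a fluorescence plate reader. Values are % remaining activity, in triplicate.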

[2] = molecular target: CYP2D6 (Homo sapiens, UniProt P10635); experiment: Inhibition of human CYP2D6 expressed in baculosomes assessed as remaining activity using fluorogenic substrate after 15 mins in presence of NADPH by fluorescence assay; type: ADME; set-up: concentration or dose not given beside the values; conditions: recombinant human CYP2D6 in baculosomes, probe fluorogenic substrate, read-out: Activity; outline: as §1
[3] = molecular target: CYP3A4 (Homo sapiens, UniProt P08684); experiment: Inhibition of human CYP3A4 expressed in baculosomes assessed as remaining activity using fluorogenic substrate after 15 mins in presence of NADPH by fluorescence assay; type: ADME; set-up: concentration or dose not given beside the values; conditions: recombinant human CYP3A4 in baculosomes, probe fluorogenic substrate, read-out: Activity; outline: as §1
[4] = molecular target: CYP2C9 (Homo sapiens, UniProt P11712); experiment: Inhibition of human CYP2C9 expressed in baculosomes assessed as remaining activity using fluorogenic substrate after 15 mins in presence of NADPH by fluorescence assay; type: ADME; set-up: concentration or dose not given beside the values; conditions: recombinant human CYP2C9 in baculosomes, probe fluorogenic substrate, read-out: Activity; outline: as §1
[5] = molecular target: T1, Voltage-dependent T-type calcium channel subunit alpha-1H (Homo sapiens, UniProt O95180); experiment: Inhibition of T-type alpha1H channel (unknown origin) expressed in HEK293 cells after 3 mins by patch clamp assay; type: cell-based
[6] = molecular target: T1, Voltage-dependent T-type calcium channel subunit alpha-1H; experiment: Inhibition of T-type alpha1H channel (unknown origin) expressed in HEK293 cells at 10 uM by fluorescence-based HTS assay; type: cell-based
Outline: (§2)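 FDSS6000 fluorescence-based HTS assay in HEK293 cells expressing Cav3.1 (α1G) or Cav3.2 (α1H), read as % inhibition.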

[7] = molecular target: T2, Voltage-dependent T-type calcium channel subunit alpha-1G (Homo sapiens, UniProt O43497); experiment: Inhibition of T-type alpha1G channel (unknown origin) expressed in HEK293 cells at 10 uM by fluorescence-based HTS assay; type: cell-based; outline: as §2
[8] = Metabolic stability in human liver microsomes assessed as parent compound remaining after 30 mins in presence of NADPH by LC-MS/MS analysis; type: ADME, Microsome; conditions: read-out: Stability
Outline: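 Pooled human liver microsomes were incubated at 37 °C with compound in potassium phosphate buffer and 1.2 mM NADPH for 30 min. The reaction was stopped with cold acetonitrile containing internal standard, centrifuged, and the supernatant analysed by LC-MS/MS.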

[9] = AUC (0 to infinity) in rat at 10 mg/kg, iv; type: ADME, organism-based; set-up: dose 10 mg/kg, time infinity, route intravenous; conditions: in vivo
[10] = tested on: Rattus norvegicus; experiment: Antiallodynic activity in rat model of spinal nerve ligation-induced neuropathic pain assessed as reduction in cold allodynia by measuring paw withdrawal in response to acetone application at 100 mg/kg, po administered on day 14 after ligation surgery measured 1 to 5 hrs post dose relative to gabapentin; type: functional
Outline: (§3)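 Spinal nerve ligation rats were dosed orally at 100 mg/kg 14 days after surgery, with gabapentin 100 mg/kg as reference (n = 5 test, n = 4 gabapentin). Mechanical and cold allodynia were tested 1, 3 and 5 h post dose. Significance versus pre-dose value by paired t-test.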

[11] = Oral bioavailability in rat at 10 mg/kg; type: ADME, organism-based; conditions: in vivo
[12] = tested on: Rattus norvegicus; experiment: Antiallodynic activity in rat model of spinal nerve ligation-induced neuropathic pain assessed as […] for paw withdrawal at 100 mg/kg, po administered on day 14 after ligation surgery and measured 3 to 5 hrs post dose by Von Frey filaments based method; type: functional, organism-based; outline: as §3
[13] = Mean residence time in rat at 10 mg/kg, iv; type: ADME, organism-based; conditions: in vivo
[14] = AUClast in rat at 10 mg/kg, po; type: ADME, organism-based; set-up: dose 10 mg/kg, route oral, time 0 - last; conditions: in vivo
[15] = Ratio of drug level in rat brain to plasma at 10 mg/kg, iv at 2 hrs; type: ADME, organism-based; conditions: brain and plasma, read-out: BPR
[16] = Tmax in rat at 10 mg/kg, po; type: ADME, organism-based; conditions: in vivo
[17] = Ratio of drug level in rat brain to plasma at 10 mg/kg, po at 2 hrs; type: ADME, organism-based; conditions: brain and plasma, read-out: BPR
[18] = Clearance in rat at 10 mg/kg, iv; type: ADME, organism-based; conditions: in vivo
[19] = AUClast in rat at 10 mg/kg, iv; type: ADME, organism-based; set-up: dose 10 mg/kg, time 0 - last, route intravenous; conditions: in vivo
[20] = Cmax in rat at 10 mg/kg, po; type: ADME, organism-based; set-up: dose 10 mg/kg, route oral; conditions: in vivo
[21] = AUC (0 to infinity) in rat at 10 mg/kg, po; type: ADME, organism-based; set-up: dose 10 mg/kg, route oral, time infinity; conditions: in vivo
[22] = molecular target: Voltage-gated inwardly rectifying potassium channel KCNH2 (Homo sapiens, UniProt Q12809); experiment: Inhibition of human ERG expressed in CHO-K1 cells by whole cell patch clamp method; type: cell-based
[23] = molecular target: T2, Voltage-dependent T-type calcium channel subunit alpha-1G; experiment: Inhibition of T-type alpha1G channel (unknown origin) by whole cell patch clamp method
Outline: (§4)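 Whole-cell patch clamp recording. T-type α1G and α1H IC50 values (±SD) were taken from dose-response curves.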

[24] = molecular target: Voltage-dependent N-type calcium channel subunit alpha-1B (Homo sapiens) (UniProt Q00975); experiment: Inhibition of N-type calcium channel (unknown origin) at 10 uM by whole cell patch clamp method
[25] = molecular target: T1, Voltage-dependent T-type calcium channel subunit alpha-1H; experiment: Inhibition of T-type alpha1H channel (unknown origin) by whole cell patch clamp method; outline: as §4

Chain of CYP2C9 (P11712 whole entry): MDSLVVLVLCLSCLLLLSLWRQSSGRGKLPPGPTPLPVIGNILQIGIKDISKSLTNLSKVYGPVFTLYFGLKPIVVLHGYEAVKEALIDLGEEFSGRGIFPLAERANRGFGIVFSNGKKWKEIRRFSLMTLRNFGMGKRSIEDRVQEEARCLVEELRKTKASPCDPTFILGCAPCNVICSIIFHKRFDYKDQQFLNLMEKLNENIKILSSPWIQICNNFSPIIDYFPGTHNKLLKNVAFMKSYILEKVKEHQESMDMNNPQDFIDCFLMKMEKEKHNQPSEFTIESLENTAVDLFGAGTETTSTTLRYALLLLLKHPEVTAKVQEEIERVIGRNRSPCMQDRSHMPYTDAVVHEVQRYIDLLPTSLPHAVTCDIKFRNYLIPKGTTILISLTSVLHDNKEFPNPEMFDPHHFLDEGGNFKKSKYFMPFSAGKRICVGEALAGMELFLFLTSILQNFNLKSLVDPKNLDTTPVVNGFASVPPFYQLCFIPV
Chain of CYP2C19 (P33261 whole entry): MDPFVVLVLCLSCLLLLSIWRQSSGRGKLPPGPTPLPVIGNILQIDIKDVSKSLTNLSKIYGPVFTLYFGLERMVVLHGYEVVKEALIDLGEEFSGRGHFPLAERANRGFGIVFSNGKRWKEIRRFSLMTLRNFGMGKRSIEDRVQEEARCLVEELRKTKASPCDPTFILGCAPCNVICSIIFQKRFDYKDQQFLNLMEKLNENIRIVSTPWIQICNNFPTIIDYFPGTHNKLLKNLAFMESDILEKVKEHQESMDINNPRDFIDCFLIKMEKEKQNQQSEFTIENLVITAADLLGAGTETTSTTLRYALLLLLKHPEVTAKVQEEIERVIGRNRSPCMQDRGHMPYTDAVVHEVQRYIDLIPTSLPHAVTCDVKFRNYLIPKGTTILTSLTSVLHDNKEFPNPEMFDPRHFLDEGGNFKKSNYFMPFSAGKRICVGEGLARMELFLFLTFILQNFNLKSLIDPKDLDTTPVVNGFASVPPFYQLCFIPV
Chain of Voltage-gated inwardly rectifying potassium channel KCNH2 (Q12809 whole entry): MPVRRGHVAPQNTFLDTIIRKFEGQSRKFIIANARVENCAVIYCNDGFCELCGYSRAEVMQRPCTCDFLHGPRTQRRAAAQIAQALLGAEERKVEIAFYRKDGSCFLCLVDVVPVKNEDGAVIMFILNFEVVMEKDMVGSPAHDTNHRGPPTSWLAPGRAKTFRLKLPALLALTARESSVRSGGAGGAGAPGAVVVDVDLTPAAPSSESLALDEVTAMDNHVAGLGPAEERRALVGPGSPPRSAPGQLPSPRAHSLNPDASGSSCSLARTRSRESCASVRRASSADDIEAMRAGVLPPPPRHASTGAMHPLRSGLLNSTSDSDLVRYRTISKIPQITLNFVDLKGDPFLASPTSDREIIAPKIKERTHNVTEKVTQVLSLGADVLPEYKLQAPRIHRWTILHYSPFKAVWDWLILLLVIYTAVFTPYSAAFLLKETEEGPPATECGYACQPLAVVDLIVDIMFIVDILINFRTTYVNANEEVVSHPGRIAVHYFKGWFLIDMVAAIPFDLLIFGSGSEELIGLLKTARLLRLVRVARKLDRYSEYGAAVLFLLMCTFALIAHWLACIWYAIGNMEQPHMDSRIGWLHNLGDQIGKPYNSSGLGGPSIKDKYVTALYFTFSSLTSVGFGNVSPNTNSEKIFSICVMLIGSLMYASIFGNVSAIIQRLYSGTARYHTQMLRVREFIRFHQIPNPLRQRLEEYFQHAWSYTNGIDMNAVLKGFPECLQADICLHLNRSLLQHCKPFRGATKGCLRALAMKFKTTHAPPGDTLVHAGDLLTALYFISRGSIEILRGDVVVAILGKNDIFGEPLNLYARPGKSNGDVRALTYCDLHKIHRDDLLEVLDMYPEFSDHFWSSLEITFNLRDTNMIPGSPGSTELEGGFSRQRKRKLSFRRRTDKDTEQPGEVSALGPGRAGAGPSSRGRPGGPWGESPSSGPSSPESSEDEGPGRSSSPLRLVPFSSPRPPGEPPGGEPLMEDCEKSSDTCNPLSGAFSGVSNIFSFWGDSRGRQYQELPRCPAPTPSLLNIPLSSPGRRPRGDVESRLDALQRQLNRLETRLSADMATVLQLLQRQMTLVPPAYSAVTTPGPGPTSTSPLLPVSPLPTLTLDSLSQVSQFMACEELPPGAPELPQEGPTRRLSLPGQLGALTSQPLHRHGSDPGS
Chain of CYP3A4 (P08684 whole entry): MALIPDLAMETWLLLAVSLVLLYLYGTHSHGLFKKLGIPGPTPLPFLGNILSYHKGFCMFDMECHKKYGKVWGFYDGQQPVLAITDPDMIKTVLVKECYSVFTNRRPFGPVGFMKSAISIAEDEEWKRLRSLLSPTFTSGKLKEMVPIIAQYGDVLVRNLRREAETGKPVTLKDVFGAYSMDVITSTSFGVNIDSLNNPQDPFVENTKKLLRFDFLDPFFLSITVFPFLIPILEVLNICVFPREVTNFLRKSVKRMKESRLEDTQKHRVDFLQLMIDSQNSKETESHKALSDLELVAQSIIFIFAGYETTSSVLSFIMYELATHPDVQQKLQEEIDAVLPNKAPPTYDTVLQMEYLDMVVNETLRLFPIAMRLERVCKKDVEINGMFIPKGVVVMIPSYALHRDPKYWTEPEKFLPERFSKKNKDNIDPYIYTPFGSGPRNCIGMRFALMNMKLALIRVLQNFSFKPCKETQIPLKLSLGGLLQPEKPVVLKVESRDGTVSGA
Chain of CYP2D6 (P10635 whole entry): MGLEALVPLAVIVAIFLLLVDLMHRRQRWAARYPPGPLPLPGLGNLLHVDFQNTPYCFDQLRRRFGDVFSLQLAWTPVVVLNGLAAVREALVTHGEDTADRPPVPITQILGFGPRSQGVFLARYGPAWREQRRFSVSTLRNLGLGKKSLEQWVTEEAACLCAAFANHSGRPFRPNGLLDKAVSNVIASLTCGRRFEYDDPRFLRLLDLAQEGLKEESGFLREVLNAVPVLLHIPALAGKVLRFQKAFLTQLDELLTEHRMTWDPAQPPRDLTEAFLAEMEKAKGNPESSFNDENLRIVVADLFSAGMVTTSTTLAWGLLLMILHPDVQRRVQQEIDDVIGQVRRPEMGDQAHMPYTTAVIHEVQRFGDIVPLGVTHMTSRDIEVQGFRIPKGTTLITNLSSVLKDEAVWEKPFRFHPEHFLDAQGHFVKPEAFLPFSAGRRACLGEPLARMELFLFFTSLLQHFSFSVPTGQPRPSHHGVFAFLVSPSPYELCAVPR

CC(C)Cc1cc(C(=O)NCC2C3CN(CCC(C)(C)C)CC23)nn1-c1ccccc1 (stereo not given)
activity at 0.25 h [1]: 84.2%
activity at 0.25 h [2]: 55.9%
activity at 0.25 h [3]: 130%
activity at 0.25 h [4]: 87.1%

CC(C)(C)CCN1CC2C(CNC(=O)c3cc(Cl)cc(Cl)c3)C2C1 (stereo not given)
pIC50 [5]: 6.51

CN(CCCc1nc2ccccc2[nH]1)C(=O)C1C2CN(CCc3ccc(C(F)(F)F)cc3)CC21 (stereo not given)
activity at 0.25 h [1]: 42.3%
activity at 0.25 h [2]: 27.7%
activity at 0.25 h [3]: 61.4%
inhibition [6]: 58.7%
inhibition [7]: 49.2%
activity at 0.25 h [4]: 51.4%
remaining at 0.5 h [8]: 76.9%

CC(C)Cc1cc(CNC(=O)C2C3CN(C(=O)c4ccccc4)CC32)nn1-c1ccccc1 (stereo not given)
activity at 0.25 h [1]: 60.8%
activity at 0.25 h [2]: 94%
activity at 0.25 h [3]: 74.6%
AUC(0-inf) [9]: 3860 ng·h/mL
fold change (FC) [10]: 2
bioavailability [11]: 7.6%
Activity [12]: inactive
activity at 0.25 h [4]: 64.6%
MRT [13]: 18.2 min
AUC(0-t) [14]: 273 ng·h/mL
Kp at 2 h [15]: 0.29
Tmax [16]: 26 min
Kp at 2 h [17]: 0.12
clearance [18]: 43.8 mL/min/kg
AUC(0-t) [19]: 3850 ng·h/mL
Cmax [20]: 280 ng/mL
AUC(0-inf) [21]: 294 ng·h/mL

CC(C)Cc1cc(CNC(=O)C2C3CN(Cc4ccccc4)CC32)nn1-c1ccccc1 (stereo not given)
activity at 0.25 h [1]: 30.3%
activity at 0.25 h [2]: 56.2%
activity at 0.25 h [3]: 102%
pIC50 [22]: 5.84
activity at 0.25 h [4]: 118%

CC(C)Cc1cc(CNC(=O)C2C3CN(C(=O)Cc4ccccc4)CC32)nn1-c1ccccc1 (stereo not given)
activity at 0.25 h [1]: 65.5%
activity at 0.25 h [2]: 83%
pIC50 [23]: 5.56
activity at 0.25 h [3]: 80.4%
inhibition [6]: 89.9%
pIC50 [22]: 4.68
inhibition [7]: 81%
activity at 0.25 h [4]: 24.8%
remaining at 0.5 h [8]: 57.8%
inhibition [24]: 60.6%
pIC50 [25]: 5.60

CC(C)Cc1cc(CNC(=O)C2C3CN(CCC(C)(C)C)CC32)nn1-c1ccccc1 (stereo not given)
activity at 0.25 h [1]: 101%
activity at 0.25 h [2]: 126%
activity at 0.25 h [3]: 82.3%
fold change (FC) [10]: 3
pIC50 [22]: 5.59
Activity [12]: Active
activity at 0.25 h [4]: 72.8%

NCC1(CC(=O)O)CCCCC1
Activity [12]: inactive

CC(C)Cc1cc(CNC(=O)C2C3CN(CCc4ccc(C(F)(F)F)cc4)CC32)nn1-c1ccccc1 (stereo not given)
inhibition [6]: 64.6%
inhibition [7]: 60.5%
